Experimental findings from ChEMBL document CHEMBL1144112, “New bromopyrrole alkaloids from the Indopacific sponge Agelas nakamurai” (1999) are described below.

Assay type in all cases: functional
The subject of one assay is Bacillus subtilis. The assay can be described thus: Antibacterial activity against Bacillus subtilis subsp. subtilis str. 168 at 0.2 umol/disk after 24 hrs by agar plate diffusion assay. The essentials:
(§1)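 Paper disks 5 mm across loaded with 0.2 µmol of each isolated compound, placed on agar plates seeded with the test bacterium (B. subtilis 168, S. aureus ATCC 25923, E. coli ATCC 25922 or E. coli HB 101). Read-out is the diameter of the inhibition zone in mm.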

In assay [1] the test system is Escherichia coli. The assay can be described thus: Antibacterial activity against Escherichia coli HB101 at 0.2 umol/disk after 24 hrs by agar plate diffusion assay. Summed up: as §1
For assay [2], the system named is Escherichia coli. The assay can be described thus: Antibacterial activity against Escherichia coli ATCC 25922 at 0.2 umol/disk after 24 hrs by agar plate diffusion assay. Summed up:
as §1

Another assay has as its system Staphylococcus aureus. The assay can be described thus: Antibacterial activity against Staphylococcus aureus ATCC 25923 at 0.2 umol/disk after 24 hrs by agar plate diffusion assay. Summed up: as §1

As to `Nc1nc([C@H]2[C@H](CNC(=O)c3cc(Br)c[nH]3)[C@@H](CNC(=O)c3cc(Br)c[nH]3)[C@@H]2C(=O)O)c[nH]1.O=C(O)C(F)(F)F` [NAKAMURIC ACID], the “inhibition zone (IZ)” value in the assay on Bacillus subtilis was determined as 9 mm.
Regarding `Nc1nc([C@H]2[C@H](CNC(=O)c3cc(Br)c[nH]3)[C@@H](CNC(=O)c3cc(Br)c[nH]3)[C@@H]2c2c[nH]c(N)n2)c[nH]1.O=C(O)C(F)(F)F.O=C(O)C(F)(F)F` [SCEPTRIN (TFA SALT)], the “inhibition zone (IZ)” value was 13 mm in the assay with Escherichia coli [1], 9 mm with Escherichia coli [2], 16 mm with Bacillus subtilis and 16 mm in the assay with Staphylococcus aureus.
Regarding `Nc1nc([C@@H]2c3[nH]c(N)nc3C[C@H](CNC(=O)c3cc(Br)c[nH]3)[C@H]2CNC(=O)c2cc(Br)c[nH]2)c[nH]1.O=C(O)C(F)(F)F.O=C(O)C(F)(F)F` [AGELIFERIN], the “inhibition zone (IZ)” value in the assay with Escherichia coli [1] stood at 11 mm; in the assay on Escherichia coli [2], 8 mm; with Bacillus subtilis it was 14 mm; in the assay with Staphylococcus aureus, 11 mm.
Consider `Cl.Cl.Nc1ncc([C@H]2[C@H](CNC(=O)c3ccc[nH]3)[C@@H](CNC(=O)c3ccc[nH]3)[C@@H]2c2cnc(N)[nH]2)[nH]1` [DEBROMOSCEPTRIN], for which the “inhibition zone (IZ)” value in the assay with Bacillus subtilis worked out at 10 mm.
As for `COC(=O)[C@H]1[C@H](CNC(=O)c2cc(Br)c[nH]2)[C@@H](CNC(=O)c2cc(Br)c[nH]2)[C@@H]1c1c[nH]c(N)n1.O=C(O)C(F)(F)F` [NAKAMURIC ACID METHYL ESTER], the “inhibition zone (IZ)” value in the assay on Bacillus subtilis stood at 9 mm.
